Active and inactive are the calls of the source. The rule behind the calls is not given here.
Columns and labels:
[1] = tested on: SH-SY5Y; test: cells; assay type: functional; conditions: Homo sapiens
[2] = molecular target: T1, Acetylcholinesterase (Homo sapiens, UniProt P22303); test: Inhibition of human recombinant AChE expressed in HEK293 cells using acetylthiocholine iodide as substrate by Ellman's method
[3] = molecular target: Amyloid-beta precursor protein (Homo sapiens) (UniProt P05067); test: Inhibition of human amyloid beta (1 to 42) self-induced aggregation assessed as Amyloid beta (1 to 42) aggregation at 100 uM incubated for 48 hrs by thioflavin T-based fluorescence assay (reference value: 100%); parameters: scale not given: the % may be the effect or the level left
Chain of Amyloid-beta precursor protein (Homo sapiens) (P05067 whole entry): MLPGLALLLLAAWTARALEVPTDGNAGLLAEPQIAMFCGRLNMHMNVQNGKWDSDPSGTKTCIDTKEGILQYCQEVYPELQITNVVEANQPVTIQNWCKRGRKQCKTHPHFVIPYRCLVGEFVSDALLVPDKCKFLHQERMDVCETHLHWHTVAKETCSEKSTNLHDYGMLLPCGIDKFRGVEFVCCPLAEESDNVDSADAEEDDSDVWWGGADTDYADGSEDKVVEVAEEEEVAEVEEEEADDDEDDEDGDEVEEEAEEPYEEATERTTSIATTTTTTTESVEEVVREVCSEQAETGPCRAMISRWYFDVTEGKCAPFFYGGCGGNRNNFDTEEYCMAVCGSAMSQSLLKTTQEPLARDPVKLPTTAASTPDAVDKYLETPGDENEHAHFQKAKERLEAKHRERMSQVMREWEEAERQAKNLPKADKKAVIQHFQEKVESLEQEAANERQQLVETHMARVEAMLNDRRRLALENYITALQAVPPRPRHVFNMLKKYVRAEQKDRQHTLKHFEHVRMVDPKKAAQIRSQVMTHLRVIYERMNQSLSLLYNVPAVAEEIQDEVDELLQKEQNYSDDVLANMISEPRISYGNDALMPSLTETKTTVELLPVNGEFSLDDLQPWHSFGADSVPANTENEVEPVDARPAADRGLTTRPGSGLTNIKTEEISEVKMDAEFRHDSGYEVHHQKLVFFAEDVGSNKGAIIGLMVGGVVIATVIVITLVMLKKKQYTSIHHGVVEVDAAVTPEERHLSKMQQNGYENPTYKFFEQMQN

[4] = tested on: SH-SY5Y; test: cells; assay type: functional; conditions: Homo sapiens; remark: listed apart in the source
[5] = molecular target: Amyloid-beta precursor protein (Homo sapiens) (UniProt P05067); test: Inhibition of human amyloid beta (1 to 42) self-induced aggregation assessed as Amyloid beta (1 to 42) aggregation at 10 uM incubated for 48 hrs by thioflavin T-based fluorescence assay (reference value: 100%); parameters: scale not given: the % may be the effect or the level left
[6] = Selectivity index, ratio of IC50 for human recombinant AChE expressed in HEK293 cells to IC50 for equine serum BChE; assay type: cell-based
Method in brief: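 Both enzymes were run by the same Ellman method: substrate 0.2–0.5 mM, DTNB 0.125 mM, 100 mM MOPS pH 8.0, 25 °C, read at 412 nm. IC50 came from dose–response curves, and selectivity = IC50(AChE)/IC50(BChE).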

[7] = Cytotoxicity against mouse L929 cells assessed as cell viability at 10 uM incubated for 24 hrs by MTT assay (reference value: 100%); assay type: cell-based; conditions: read-out: Activity
Method in brief: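 L929 cells (ATCC CCL-1) seeded at 5000 per well, exposed to 10 μM compound for 24 h. MTT reagent was added, formazan dissolved in DMSO, and absorbance read at 570 and 690 nm. Viability is expressed relative to a non-treated control taken as 100%.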

[8] = molecular target: T2, Cholinesterase (Equus caballus, UniProt P81908); test: Inhibition of equine serum BChE using butyrylthiocholine iodide as substrate by Ellman's method
T2 sequence (P81908 whole entry): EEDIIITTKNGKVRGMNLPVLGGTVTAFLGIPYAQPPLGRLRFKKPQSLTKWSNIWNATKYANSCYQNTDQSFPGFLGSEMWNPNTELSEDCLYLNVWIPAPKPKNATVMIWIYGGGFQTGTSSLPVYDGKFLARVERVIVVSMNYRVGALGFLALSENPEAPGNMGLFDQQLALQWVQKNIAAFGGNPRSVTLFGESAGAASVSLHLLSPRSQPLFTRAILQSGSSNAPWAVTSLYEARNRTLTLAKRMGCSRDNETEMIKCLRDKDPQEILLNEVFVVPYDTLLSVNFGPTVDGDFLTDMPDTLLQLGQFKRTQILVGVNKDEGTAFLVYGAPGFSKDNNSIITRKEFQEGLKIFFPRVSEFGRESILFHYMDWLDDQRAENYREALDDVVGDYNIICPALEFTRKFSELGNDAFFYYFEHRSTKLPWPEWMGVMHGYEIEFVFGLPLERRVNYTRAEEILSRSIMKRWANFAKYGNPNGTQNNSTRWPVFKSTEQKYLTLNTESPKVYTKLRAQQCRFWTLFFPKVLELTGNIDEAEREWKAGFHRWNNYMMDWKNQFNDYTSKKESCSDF

[9] = molecular target: T1, Acetylcholinesterase; test: Competitive inhibition of human recombinant AChE expressed in HEK293 cells using acetylthiocholine iodide as substrate by Dixon and slope replot analysis
Method in brief: (§1)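 Ellman assay. Enzyme added last to a mix of thiocholine substrate (0.2–0.5 mM) and 0.125 mM DTNB in 100 mM MOPS pH 8.0 at 25 °C. Absorbance was followed at 412 nm. For kinetics, Dixon plots (1/v versus I) were built at inhibitor 0.5, 1, 10 and 100 μM and fitted with slope replots to get Ki. IC50 came from dose–response curves.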

[10] = molecular target: Cholinesterase (Equus caballus) (UniProt P81908); test: Partial non-competitive inhibition of equine serum BChE assessed as decrease in Vmax with unchanged Km using butyrylthiocholine iodide as substrate by Dixon and slope replot analysis
Chain of Cholinesterase (Equus caballus) (P81908 whole entry): as above
Method in brief: as §1

[11] = molecular target: T2, Cholinesterase; test: Partial non-competitive inhibition of equine serum BChE using butyrylthiocholine iodide as substrate by Dixon and slope replot analysis
Method in brief: as §1

T1 sequence (P22303 whole entry): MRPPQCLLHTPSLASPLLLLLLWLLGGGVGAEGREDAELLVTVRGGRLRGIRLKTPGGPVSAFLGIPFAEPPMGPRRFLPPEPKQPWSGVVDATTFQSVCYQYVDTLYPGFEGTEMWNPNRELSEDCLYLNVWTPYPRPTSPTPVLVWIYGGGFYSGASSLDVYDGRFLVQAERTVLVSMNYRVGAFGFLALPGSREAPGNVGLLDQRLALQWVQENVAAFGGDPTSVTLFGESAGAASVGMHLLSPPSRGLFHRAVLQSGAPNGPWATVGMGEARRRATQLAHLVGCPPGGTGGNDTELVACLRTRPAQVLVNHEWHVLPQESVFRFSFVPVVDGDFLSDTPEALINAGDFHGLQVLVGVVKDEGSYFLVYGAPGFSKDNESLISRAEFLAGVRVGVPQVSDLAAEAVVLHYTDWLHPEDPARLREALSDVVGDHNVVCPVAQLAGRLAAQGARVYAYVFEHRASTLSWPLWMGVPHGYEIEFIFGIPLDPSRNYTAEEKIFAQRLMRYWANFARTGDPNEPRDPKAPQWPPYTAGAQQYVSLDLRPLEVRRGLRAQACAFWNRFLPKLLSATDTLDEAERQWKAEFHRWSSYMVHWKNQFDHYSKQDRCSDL

Row | Structure (SMILES) | viability at 10 µM [1] [%] | IC50 [2] [µM] | Activity [3] [%] | viability at 10 µM [4] [%] | Activity [5] [%] | Ratio IC50 [6] | viability at 24 h, 10 µM [7] [%] | IC50 [8] [µM] | Ki [9] [µM] | inhibition [10] | Ki [11] [µM]
1 | COc1ccc(C2=NN(C(C)=O)C(c3ccc(N4CCC(C)CC4)cc3)C2)cc1OC (stereo unspecified) | 81.1 | 77.4 | 63.4 | 78.4 | 80.6 | 19.9 | 95.4 | 3.9 | – | – | –
2 | COc1ccc(C2=NN(C(C)=O)C(c3ccc(-n4cnc5ccccc54)cc3)C2)cc1OC (stereo unspecified) | – | 319 | – | – | – | 1.2 | – | 254 | – | – | –
3 | COc1ccc(C2=NN(C(C)=O)C(c3ccc(N4CCN(C)CC4)cc3)C2)cc1OC (stereo unspecified) | 93.6 | 6.5 | 72.6 | 95.6 | – | 1.1 | 93.3 | 6 | 0.63 | – | –
4 | COc1ccc(C2=NN(C(C)=O)C(c3ccc(N4CCN(c5ccccc5)CC4)cc3)C2)cc1OC (stereo unspecified) | – | 295 | – | – | – | 0.2 | – | 1900 | – | – | –
5 | COc1cc2c(cc1OC)C(=O)C(CC1CCN(Cc3ccccc3)CC1)C2 (stereo unspecified) [DONEPEZIL] | 69 | – | – | 62.5 | – | – | – | – | – | – | –
6 | COc1ccc(C2=NN(C(C)=O)C(c3ccc(-n4cncn4)cc3)C2)cc1OC (stereo unspecified) | – | 955 | – | – | – | 34.8 | – | 27.5 | – | – | –
7 | CO[C@H]1/C=C/O[C@@]2(C)Oc3c(C)c(O)c4c(O)c(c(/C=N/N5CCN(C)CC5)c(O)c4c3C2=O)NC(=O)/C(C)=C\C=C\[C@H](C)[C@H](O)[C@@H](C)[C@@H](O)[C@@H](C)[C@H](OC(C)=O)[C@@H]1C | – | – | 48.4 | – | – | – | – | – | – | – | –
8 | COc1ccc(C2=NN(C(C)=O)C(c3ccc(N4CCN(Cc5ccccc5)CC4)cc3)C2)cc1 (stereo unspecified) | – | 100 | – | – | – | 0.7 | – | 137 | – | – | –
9 | COc1ccc(C2=NN(C(C)=O)C(c3ccc(-n4ccnc4)cc3)C2)cc1OC (stereo unspecified) | – | 206 | – | – | – | 6.3 | – | 32.7 | – | – | –
10 | COc1ccc(C2=NN(C(C)=O)C(c3ccc(N4CCC(Cc5ccccc5)CC4)cc3)C2)cc1OC (stereo unspecified) | 84.4 | 20.1 | 86.4 | 83.5 | 82.2 | 9.8 | 101 | 2.1 | – | – | –
11 | COc1ccc(C2=NN(C(C)=O)C(c3ccc(N4CCN(Cc5ccccc5)CC4)cc3)C2)cc1OC (stereo unspecified) | 87 | 62.8 | 89.8 | 69.3 | – | 128 | 93.3 | 0.5 | – | – | –
12 | CCN1CCN(c2ccc(C3CC(c4ccc(OC)cc4)=NN3C(C)=O)cc2)CC1 (stereo unspecified) | – | 221 | – | – | – | 1 | – | 217 | – | – | –
13 | CCN1CCN(c2ccc(C3CC(c4ccc(OC)c(OC)c4)=NN3C(C)=O)cc2)CC1 (stereo unspecified) | 87.4 | 47.9 | 83.4 | 67.9 | – | 104 | 89.2 | 0.5 | – | Active | 2.22

Source: ChEMBL document CHEMBL4334423, “Synthesis, molecular docking, and biological evaluation of novel 2-pyrazoline derivatives as multifunctional agents for the treatment of Alzheimer's disease” (Medchemcomm, 2019)
